Results taken from ChEMBL document CHEMBL4229446, “Development of Novel Monoamine Oxidase-B (MAO-B) Inhibitors with Reduced Blood-Brain Barrier Permeability for the Potential Management of Noncentral Nervous System (CNS) Diseases” (J Med Chem, 2018).

Experiments:
[1] = molecular target: T1, Amine oxidase [flavin-containing] A (Homo sapiens, UniProt P21397); test: Inhibition of human recombinant MAO-A expressed in baculovirus infected BTI-TN-5B1-4 insect cells using tyramine as substrate preincubated for 1 hr followed by substrate addition and measured after 30 mins by resazurin dye-based fluorescence assay
T1 sequence (P21397 whole entry): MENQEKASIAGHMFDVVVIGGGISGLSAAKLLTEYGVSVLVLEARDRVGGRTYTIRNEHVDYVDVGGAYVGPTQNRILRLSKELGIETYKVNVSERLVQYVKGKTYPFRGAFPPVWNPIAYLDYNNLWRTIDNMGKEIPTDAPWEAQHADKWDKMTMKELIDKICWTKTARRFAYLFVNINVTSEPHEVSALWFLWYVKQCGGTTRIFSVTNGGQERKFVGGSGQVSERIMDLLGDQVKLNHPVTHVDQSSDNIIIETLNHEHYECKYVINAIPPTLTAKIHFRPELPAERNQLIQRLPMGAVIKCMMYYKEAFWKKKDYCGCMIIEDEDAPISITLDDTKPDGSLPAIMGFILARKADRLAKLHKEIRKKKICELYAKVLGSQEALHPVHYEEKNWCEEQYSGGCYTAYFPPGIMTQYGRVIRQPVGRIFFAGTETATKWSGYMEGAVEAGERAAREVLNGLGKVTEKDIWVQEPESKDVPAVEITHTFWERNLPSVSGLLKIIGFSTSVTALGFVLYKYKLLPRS

[2] = molecular target: T2, Amine oxidase [flavin-containing] B (Homo sapiens, UniProt P27338); test: Inhibition of human recombinant MAO-B expressed in baculovirus infected BTI-TN-5B1-4 insect cells using benzylamine as substrate preincubated for 1 hr followed by substrate addition and measured after 30 mins by resazurin dye-based fluorescence assay; format: cell-based
T2 sequence (P27338 whole entry): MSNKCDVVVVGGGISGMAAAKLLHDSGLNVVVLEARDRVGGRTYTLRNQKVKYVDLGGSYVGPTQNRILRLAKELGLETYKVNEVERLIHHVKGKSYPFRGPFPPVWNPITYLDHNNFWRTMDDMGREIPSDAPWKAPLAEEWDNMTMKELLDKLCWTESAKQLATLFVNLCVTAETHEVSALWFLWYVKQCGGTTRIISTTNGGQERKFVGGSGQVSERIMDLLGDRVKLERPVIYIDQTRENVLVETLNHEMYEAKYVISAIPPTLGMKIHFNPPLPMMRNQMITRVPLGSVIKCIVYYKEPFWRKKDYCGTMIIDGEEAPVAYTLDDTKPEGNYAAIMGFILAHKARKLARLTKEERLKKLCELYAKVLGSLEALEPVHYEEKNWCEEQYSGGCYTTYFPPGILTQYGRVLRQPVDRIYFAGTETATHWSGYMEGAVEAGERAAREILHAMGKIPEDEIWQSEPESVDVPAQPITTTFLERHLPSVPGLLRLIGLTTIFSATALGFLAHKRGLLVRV

[3] = tested on: P-gp (MDR1); test: Efflux ratio of apparent permeability in MDCK2-MDR1 cells at 10 uM after 1 hr in absence of P-gp inhibitor verapamil by UPLC-MS/MS analysis; format: ADME, cell-based, Canis lupus familiaris; settings: dog, MDCK-MDR1
Method in brief: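 MDCK-WT (MEM-α/10% FBS) or MDCK-MDR1 II (DMEM/10% FBS) cells were grown 3 days on 12-well transwells. Integrity was checked by TEER and 100 μM Lucifer yellow. Cells were washed in HBSS/10 mM HEPES. Compound at 10 μM was added apically or basally, in triplicate, ±100 μM verapamil. Receiver sampled at 1 h by UPLC-MS/MS. Efflux ratio = Papp B→A / Papp A→B.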

[4] = Metabolic stability in human plasma assessed as parent compound remaining at 5 uM after 4 hrs by UPLC-MS/MS analysis; format: ADME, cell-free; settings: read-out: Stability
Method in brief: (§1)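 Compound at 5 μM was incubated in mouse or human plasma at 37 °C with shaking. Sampled at 0, 5, 15, 30, 60, 120 and 240 min and stopped with ice-cold acetonitrile/0.1% formic acid containing internal standard. Supernatants analysed by UPLC-MS/MS for parent remaining. Run in triplicate.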

[5] = Metabolic stability in mouse plasma assessed as parent compound remaining at 5 uM after 4 hrs by UPLC-MS/MS analysis; format: ADME, cell-free; settings: read-out: Stability; method in brief: as §1
[6] = Metabolic stability in mouse liver microsomes assessed as parent compound remaining at 1 uM after 60 mins in presence of NADPH by UPLC-MS/MS analysis; format: ADME, microsome; settings: read-out: Stability
Method in brief: (§2)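 Compound at 1 μM with 0.5 mg/mL mouse or human liver microsomes in 100 mM potassium phosphate pH 7.4, 3.3 mM MgCl2, 1 mM NADPH, at 37 °C. Started with NADPH; minus-NADPH control run. Stopped at 0, 5, 15, 30, 45 and 60 min with acetonitrile/formic acid plus internal standard. Parent remaining by UPLC-MS/MS, in triplicate.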

[7] = Metabolic stability in human liver microsomes assessed as parent compound remaining at 1 uM after 60 mins by UPLC-MS/MS analysis; format: ADME, microsome; method in brief: as §2
[8] = Metabolic stability in cryopreserved mouse hepatocytes assessed as parent compound remaining at 1 uM after 60 mins by UPLC-MS/MS analysis; format: ADME, cell-based, Hepatocyte; settings: read-out: Stability
[9] = tested on: Mus musculus; test: Acute toxicity in C57BL/6 mouse assessed as abnormal clinical signs at […], sc administered as single dose measured after 24 hrs post-injection; format: organism-based; settings: in vivo
[10] = Tmax in C57BL/6 mouse plasma at 20 mg/kg, iv administered as single dose measured 24 hrs by UPLC-MS/MS analysis; format: ADME, organism-based
Method in brief: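 Plasma cleaned by protein precipitation with phospholipid removal, then UPLC-MS/MS in MRM mode. Tmax obtained by noncompartmental analysis.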

[11] = Cmax in C57BL/6 mouse plasma at 20 mg/kg, iv administered as single dose measured 24 hrs by UPLC-MS/MS analysis; format: ADME, organism-based; design: dose 20 mg/kg, route intravenous
Method in brief: (§3)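 21 animals dosed at 0 min, 3 sacrificed at each of 0, 5, 15, 30 min, 1, 4 and 24 h. Plasma was extracted by protein precipitation with phospholipid removal. Brain was weighed, bead-homogenised in 50 mM ammonium formate and extracted in acidified organic solvent. Quantified by UPLC-MS/MS (MRM). Brain ng/g taken as ng/mL. Parameters came from noncompartmental analysis. Kp = AUClast brain/plasma.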

[12] = AUClast in C57BL/6 mouse plasma at 20 mg/kg, iv administered as single dose measured 24 hrs by UPLC-MS/MS analysis; format: ADME, organism-based; design: dose 20 mg/kg, route intravenous, time 0 - last; method in brief: as §3
[13] = Apparent half-life of the terminal disposition phase in C57BL/6 mouse plasma at 20 mg/kg, iv administered as single dose measured 24 hrs by UPLC-MS/MS analysis; format: ADME, organism-based; settings: read-out: t1/2 lambda z (converted); method in brief: as §3
[14] = Tmax in C57BL/6 mouse brain at 20 mg/kg, iv administered as single dose measured 24 hrs by UPLC-MS/MS analysis; format: ADME, organism-based; method in brief: as §3
[15] = Cmax in C57BL/6 mouse brain at 20 mg/kg, iv administered as single dose measured 24 hrs by UPLC-MS/MS analysis; format: ADME, organism-based; design: dose 20 mg/kg, route intravenous; method in brief: as §3
[16] = AUClast in C57BL/6 mouse brain at 20 mg/kg, iv administered as single dose measured 24 hrs by UPLC-MS/MS analysis; format: ADME, organism-based; design: dose 20 mg/kg, time 0 - last, route intravenous; method in brief: as §3
[17] = Ratio of AUClast in brain to plasma in C57BL/6 mouse at 20 mg/kg, iv administered as single dose measured 24 hrs by UPLC-MS/MS analysis; format: ADME, organism-based; method in brief: as §3
[18] = tested on: Mus musculus; test: Acute toxicity in C57BL/6 mouse assessed as abnormal clinical signs at […], iv administered as single dose measured after 24 hrs post-injection; format: organism-based; settings: in vivo
[19] = tested on: Mus musculus; test: Acute toxicity in C57BL/6 mouse assessed as abnormal clinical signs at […], po administered as single dose measured after 24 hrs post-injection; format: organism-based; settings: in vivo
[20] = Efflux ratio of apparent permeability in MDCK-WT cells at 10 uM after 1 hr in absence of P-gp inhibitor verapamil by UPLC-MS/MS analysis; settings: dog
[21] = Metabolic stability in mouse liver microsomes assessed as parent compound remaining at 1 uM after 60 mins by UPLC-MS/MS analysis; format: ADME, microsome; settings: microsomes, 1 h, 1 µM; method in brief: as §2
[22] = tested on: Mus musculus; test: Acute toxicity in C57BL/6 mouse assessed as lethargy at 10.8 mg/kg, iv after 1 hr post-injection; format: organism-based; settings: in vivo
[23] = tested on: Mus musculus; test: Acute toxicity in C57BL/6 mouse assessed as piloerection at 10.8 mg/kg, sc after 1 hr post-injection; format: organism-based; settings: in vivo
[24] = Cmax in C57BL/6 mouse plasma at 10.8 mg/kg, iv administered as single dose measured 24 hrs by UPLC-MS/MS analysis; format: ADME, organism-based; design: dose 10.8 mg/kg, route intravenous
Method in brief: (§4)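 Plasma extracted by protein precipitation/phospholipid removal; brain weighed, homogenised in 50 mM ammonium formate, extracted in acidified organic solvent, ng/g taken as ng/mL. Quantified by UPLC-MS/MS (MRM); parameters by noncompartmental analysis.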

[25] = Tmax in C57BL/6 mouse plasma at 10.8 mg/kg, iv administered as single dose measured 24 hrs by UPLC-MS/MS analysis; format: ADME, organism-based; method in brief: as §4
[26] = AUClast in C57BL/6 mouse plasma at 10.8 mg/kg, iv administered as single dose measured 24 hrs by UPLC-MS/MS analysis; format: ADME, organism-based; design: dose 10.8 mg/kg, route intravenous, time 0 - last; method in brief: as §4
[27] = Apparent half-life of the terminal disposition phase in C57BL/6 mouse plasma at 10.8 mg/kg, iv administered as single dose measured 24 hrs by UPLC-MS/MS analysis; format: ADME, organism-based; settings: read-out: t1/2 lambda z (converted); method in brief: as §4
[28] = Apparent half-life of the terminal disposition phase in C57BL/6 mouse brain at 10.8 mg/kg, iv administered as single dose measured 24 hrs by UPLC-MS/MS analysis; format: ADME, organism-based; settings: read-out: t1/2 lambda z (converted); method in brief: as §3
[29] = Tmax in C57BL/6 mouse brain at 10.8 mg/kg, iv administered as single dose measured 24 hrs by UPLC-MS/MS analysis; format: ADME, organism-based; method in brief: as §4
[30] = Cmax in C57BL/6 mouse brain at 10.8 mg/kg, iv administered as single dose measured 24 hrs by UPLC-MS/MS analysis; format: ADME, organism-based; design: dose 10.8 mg/kg, route intravenous; method in brief: as §3
[31] = AUClast in C57BL/6 mouse brain at 10.8 mg/kg, iv administered as single dose measured 24 hrs by UPLC-MS/MS analysis; format: ADME, organism-based; design: dose 10.8 mg/kg, route intravenous, time 0 - last; method in brief: as §3
[32] = Ratio of AUClast in brain to plasma in C57BL/6 mouse at 10.8 mg/kg, iv administered as single dose measured 24 hrs by UPLC-MS/MS analysis; format: ADME, organism-based; method in brief: as §3
[33] = tested on: Mus musculus; test: Acute toxicity in C57BL/6 mouse assessed as lethargy at 10.8 mg/kg, sc after 1 hr post-injection; format: organism-based; settings: in vivo
[34] = tested on: Mus musculus; test: Acute toxicity in C57BL/6 mouse assessed as lethargy at 10.8 mg/kg, po after 1 hr post-injection; format: organism-based; settings: in vivo
[35] = tested on: Mus musculus; test: Acute toxicity in C57BL/6 mouse assessed as piloerection at 10.8 mg/kg, iv after 1 hr post-injection; format: organism-based; settings: in vivo
[36] = tested on: Mus musculus; test: Acute toxicity in C57BL/6 mouse assessed as piloerection at 10.8 mg/kg, po after 1 hr post-injection; format: organism-based; settings: in vivo

## C[C@H](Cc1ccc(OCc2cccc(Cl)c2)cc1)N(C)CC(=O)O
[1]
  IC50: > 50000 nM
[2]
  IC50: 264 nM
[3]
  efflux ratio at 1 h, 10 µM: 1.75
[4]
  remaining at 4 h, 5 µM: ≥ 75%
[5]
  remaining at 4 h, 5 µM: ≥ 75%
[6]
  remaining at 1 h, 1 µM: 87.3%
[7]; liver microsomes, read-out: Stability
  remaining at 1 h, 1 µM: ≥ 90%
[8]
  remaining at 1 h, 1 µM: ≥ 90%
[9]
  Activity: Non-Toxic
[10]
  Tmax: 5 min
[11]
  Cmax: 16600 ng/mL
[12]
  AUC(0-t) at 24 h: 112000 ng·h/mL
[13]
  half-life: 271 min
[14]
  Tmax: 60 min
[15]
  Cmax: 648 ng/mL
[16]
  AUC(0-t) at 24 h: 2280 ng·h/mL
[17]
  Kp at 24 h: 0.02
[18]
  Activity: Non-Toxic
[19]
  Activity: Non-Toxic
[20]
  efflux ratio at 1 h, 10 µM: 1.23

## C#CCN(C)[C@H](C)Cc1ccccc1 [SELEGILINE]
[4]
  remaining at 4 h, 5 µM: 55%
[5]
  remaining at 4 h, 5 µM: 61%
[21]
  Stability: Unstable
[7]; microsomes, 1 h, 1 µM
  Stability: Unstable
[22]
  Activity: Toxic
[23]
  Activity: Toxic
[24]
  Cmax: 569 ng/mL
[25]
  Tmax: 5 min
[26]
  AUC(0-t) at 24 h: 242 ng·h/mL
[27]
  half-life: 33.6 min
[28]
  half-life: 17.4 min
[29]
  Tmax: 5 min
[30]
  Cmax: 4220 ng/mL
[31]
  AUC(0-t) at 24 h: 1390 ng·h/mL
[32]
  Kp at 24 h: 5.73
[33]
  Activity: Toxic
[34]
  Activity: Toxic
[35]
  Activity: Toxic
[36]
  Activity: Toxic
